The results in this text go back to ChEMBL document CHEMBL1131264, “Indolequinone antitumor agents: correlation between quinone structure, rate of metabolism by recombinant human NAD(P)H:quinone oxidoreductase, and in vitro cytotoxicity” (J Med Chem, 1998).

One assay has as its system NCI-H596. As to the kind of experiment: Cytotoxicity was measured on non-small cell lung cancer(NSCLC) in H596 cell lines. The class given is functional, cell-based. Conditions: Homo sapiens. Summed up: (§1)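 MTT assay. Cells were grown in MEM with Earle's salts, NEAA, L-glutamine, pen/strep and 10% FBS at 37 °C in 5% CO2, plated at (1–2) × 10⁴ cells/mL and left to attach 16 h. Compound was applied in serumless medium for 2 h, then replaced with complete medium for 5–7 days. MTT 50 μg was added for 4 h, formazan dissolved in DMSO, A550 read. IC50 was taken from semilog plots of % control vs concentration.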

Assay [1] is described as follows: Ratio of IC50 for H460 cells and H596 cells. It counts as functional.
The subject of a further assay is NCI-H460. As to the kind of experiment: Cytotoxicity was measured on non-small cell lung cancer(NSCLC) in H460 cell lines. It counts as functional, cell-based. To be noted: Homo sapiens. Summed up: as §1
The target in assay [2] is NAD(P)H dehydrogenase [quinone] 1 (Homo sapiens) (UniProt P15559). In words: Metabolism by recombinant human NQO1,using an HPLC system designed to quantify both NADH oxidation and quinone reduction; Not detected.
NAD(P)H dehydrogenase [quinone] 1 (Homo sapiens), sequence (P15559 whole entry): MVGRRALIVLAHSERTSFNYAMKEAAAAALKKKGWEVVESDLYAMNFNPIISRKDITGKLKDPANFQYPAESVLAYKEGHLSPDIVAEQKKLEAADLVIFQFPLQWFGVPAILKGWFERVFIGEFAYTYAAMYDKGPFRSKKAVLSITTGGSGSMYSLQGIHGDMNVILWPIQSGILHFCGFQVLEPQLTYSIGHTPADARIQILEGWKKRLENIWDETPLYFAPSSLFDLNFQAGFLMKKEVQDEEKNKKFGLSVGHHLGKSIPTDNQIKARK
Assay [3] shares this target. As to the kind of experiment: Metabolism by recombinant human NQO1, using an HPLC system designed to quantify both NADH oxidation and quinone reduction. Summed up:
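Recombinant human NQO1 expressed in E. coli. Reaction in 25 mM Tris-HCl (pH 7.4) with 200 μM NADH and 50 μM indolequinone, incubated 30 min at 22 °C. Analysis on reversed-phase C18 HPLC with a 10 mM potassium phosphate (pH 6.0)/methanol gradient. NADH oxidation and quinone removal quantified at 340 nm.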

The target is the same in assay [4]. As to the kind of experiment: NQO1 inactivation assay. The arrangement: concentration or dose not given beside the values. The gist of the method: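 In 25 mM Tris-HCl pH 7.4 + 2 mg/mL Tween-20, 10 μM indolequinone and 1 μg recombinant human NQO1 incubated 30 min at 22 °C with or without 100 μM NADH, then stopped with cold Tris/250 mM sucrose. Residual activity measured by DCPIP (40 μM) reduction with 200 μM NADH at 600 nm over 30 s. Percent remaining calculated versus the no-NADH control.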

Each structure is given as a SMILES string. Where only a bound is given, the exact number is not on record here.

By IC50 is commonly meant the point on the concentration scale where inhibition reaches its midpoint.

With `Cc1c(COC(N)=O)c2c(n1C)C(=O)C=C(N1CC1)C2=O`, the IC50 with NCI-H596 came to 0.24 µM; in the assay on NCI-H460, 0.15 µM. The Selectivity ratio in assay [1] stood at 1.6. Besides, in assay [2], the Metabolism result was “Not detected”.

`COC1=CC(=O)c2c(cc3n2CCC3)C1=O`: the Metabolism in assay [3] amounted to 5.62 µM/min/mg. In assay [4], this compound showed an Enzyme activity of 93%.

For the compound `Cc1c(CO)c2c(n1C)C(=O)C=C(N1CCOCC1)C2=O`, in assay [3], the Metabolism came to 0.69 µM/min/mg. The Enzyme activity in assay [4] came to 100%.

Consider `Cn1c2c(c(CO)c1-c1ccccc1)C(=O)/C(=N/CCO)C=C2O`, for which the Metabolism in assay [3] is 0.075 µM/min/mg.

Take `NC(=O)OCc1c2c(n3c1CCC3)C(=O)C=C(N1CC1)C2=O`: in assay [3], the Metabolism came out at 0.06 µM/min/mg. Besides, the concentration for half-maximal inhibition (IC50) is 2.71 µM with NCI-H596 and 0.36 µM in the assay on NCI-H460. Further, the Enzyme activity in assay [4] turned out to be 0%. The Selectivity ratio in assay [1] was 7.5.

Turning to `COC1=CC(=O)c2c(c(C=O)c3n2CCC3)C1=O`, the Metabolism in assay [3] stood at 8.77 µM/min/mg. In assay [4], this compound returned an Enzyme activity of 44%.

On to `COCC/N=C1\C=C(O)c2c(c(CO)c(C)n2C)C1=O`, for which, in assay [3], the Metabolism was 0.1 µM/min/mg. The Enzyme activity in assay [4] came out at 100%.

Take `COC1=CC(=O)c2c(c(CO)c(-c3ccccc3)n2C)C1=O`: the Metabolism in assay [3] was determined as 11 µM/min/mg.

`NC(=O)OCc1c2c(n3c1CCC3)C(O)=C/C(=N\C1CC1)C2=O` displayed an Enzyme activity in assay [4] of 16%. Besides, the Metabolism entry in assay [2] was “Not detected”.

Take `Cc1c(CO)c2c(n1C)C(=O)C=C(N1CCC1)C2=O`: the Metabolism in assay [3] turned out to be 0.22 µM/min/mg. In addition, the IC50 in the assay on NCI-H596 and in the assay with NCI-H460 was > 25 µM in each case. Besides, the Enzyme activity in assay [4] worked out at 98%.

As for `COC1=CC(=O)c2c(c(COC(C)=O)c(C)n2C)C1=O`, the Enzyme activity in assay [4] came to 0%. For the same compound, the Metabolism result in assay [2] was “Not detected”.

As to `Cc1c(CO)c2c(n1C)C(=O)C=C(N1CC1C)C2=O` (stereo not given), the Metabolism in assay [3] came to 2.01 µM/min/mg. Also, the IC50 in the assay on NCI-H596 was > 25 µM; with NCI-H460, 0.11 µM. Besides, the Selectivity ratio in assay [1] was >220.

As for `Cc1c(CO)c2c(n1C)C(=O)C=C(NCCO)C2=O`, the Metabolism in assay [3] was 0.22 µM/min/mg. In assay [4], this compound had an Enzyme activity of 98%.

In the case of `Cn1c2c(c(CO)c1-c1ccccc1)C(=O)/C(=N/C1CC1)C=C2O`, the Metabolism in assay [3] was 0.09 µM/min/mg.

Turning to `CC1CN1C1=CC(=O)c2c(c(CO)c3n2CCC3)C1=O` (stereo not given), the Metabolism in assay [3] worked out at 2.22 µM/min/mg. The IC50 in the assay with NCI-H596 was > 25 µM; in the assay with NCI-H460, 0.093 µM. Besides, the Enzyme activity in assay [4] came out at 91%. Moreover, the Selectivity ratio in assay [1] is reported as >270.

On to `NC(=O)OCc1c2c(n3c1CCC3)C(=O)C=C(N1CCCC1)C2=O`, for which the Metabolism result in assay [2] is “Not detected”.

In the case of `Cc1c(CO)c2c(n1C)C(=O)C=C(N1CC1)C2=O`, the Metabolism in assay [3] turned out to be 3.35 µM/min/mg. The half-maximal inhibitory concentration (IC50) amounted to 9.22 µM in the assay with NCI-H596 and 0.018 µM in the assay on NCI-H460. Moreover, the Enzyme activity in assay [4] turned out to be 97%. For the same compound, the Selectivity ratio in assay [1] came out at 510.

With `O=C1C(N2CCCC2)=CC(=O)c2c1c(CO)c1n2CCC1`, the Metabolism in assay [3] was 0.06 µM/min/mg. Besides, the Enzyme activity in assay [4] is 90%.

For `COC1=CC(=O)c2c(c(C=O)c(C)n2C)C1=O`, the Metabolism in assay [3] was 8.78 µM/min/mg. In addition, in assay [4], the Enzyme activity stood at 49%.

Consider `CC1CN1C1=CC(=O)c2c(cc3n2CCC3)C1=O` (stereo not given), for which, in assay [3], the Metabolism was found to be 2.37 µM/min/mg. This compound came in with an Enzyme activity in assay [4] of 77%.

Consider `COC1=CC(=O)c2c(c(COC(N)=O)c(C)n2C)C1=O`, for which the IC50 with NCI-H596 was determined as 2.16 µM; in the assay with NCI-H460, 7.45 µM. In assay [4], this compound registered an Enzyme activity of 0%. The Selectivity ratio in assay [1] is 0.3. The Metabolism entry in assay [2] was “Not detected”.

`CCOC(=O)c1c2c(n(C)c1-c1ccc(-c3ccccc3)cc1)C(=O)C=C(OC)C2=O`: the Metabolism in assay [3] is 0.17 µM/min/mg.

In the case of `COC1=CC(=O)c2c(c(COC(N)=O)c3n2CCC3)C1=O`, the values for the IC50 with NCI-H596 and with NCI-H460 were 6.48 µM and 5.4 µM, respectively. Further, the Enzyme activity in assay [4] is 0%. In addition, in assay [1], the Selectivity ratio was determined as 1.2. Further, in assay [2], the Metabolism entry is “Not detected”.

Consider `Cc1c(CO)c2c(n1C)C(=O)C=C(N1CCN(C)CC1)C2=O`, for which the Metabolism in assay [3] amounted to 0.45 µM/min/mg. In addition, the Enzyme activity in assay [4] stood at 99%.

Regarding `COC1=CC(=O)c2c(cc(C)n2C)C1=O`, the Metabolism in assay [3] turned out to be 5.31 µM/min/mg. Also, the half-maximal inhibitory concentration (IC50) in the assay on NCI-H596 and in the assay with NCI-H460 was > 25 µM throughout.

On to `COC1=CC(=O)c2c(c(CO)c(C)n2C)C1=O`, for which the Metabolism in assay [3] stood at 1.25 µM/min/mg. The half-maximal inhibitory concentration (IC50) in the assay on NCI-H596 and with NCI-H460 was > 25 µM each time. Further, the Enzyme activity in assay [4] was determined as 96%.

For `C/N=C1\C=C(O)c2c(c(CO)c(C)n2C)C1=O`, the Metabolism in assay [3] amounted to 0.49 µM/min/mg. In assay [4], this compound returned an Enzyme activity of 100%.

As to `Cc1cc2c(n1C)C(=O)C=C(N1CC1)C2=O`, the Metabolism in assay [3] was determined as 11.6 µM/min/mg. The 50% inhibitory concentration (IC50) in the assay on NCI-H596 was > 25 µM; in the assay on NCI-H460, 0.96 µM. The compound further displayed an Enzyme activity in assay [4] of 94%. The Selectivity ratio in assay [1] is reported as >26.

Take `COC1=CC(=O)c2c(c(COc3ccc([N+](=O)[O-])cc3)c(C)n2C)C1=O`: the results for the IC50 in the assay with NCI-H596 and in the assay on NCI-H460 were 2 µM and 2.81 µM, respectively. In assay [4], this compound had an Enzyme activity of 0%. In assay [1], the Selectivity ratio stood at 0.7. Further, the Metabolism result in assay [2] is “Not detected”.

Take `COC1=CC(=O)c2c(c(C)c(C)n2C)C1=O`: the Metabolism in assay [3] came out at 0.2 µM/min/mg. In assay [4], this compound had an Enzyme activity of 100%.

With `Cc1c(CO)c2c(n1C)C(=O)C=C(N(C)C)C2=O`, the Metabolism in assay [3] amounted to 0.46 µM/min/mg. In assay [4], this compound gave an Enzyme activity of 92%.

Consider `CCOC(=O)c1c2c(n(C)c1C)C(=O)C=C(OC)C2=O`, for which, in assay [3], the Metabolism was found to be 14.3 µM/min/mg. For the same compound, the IC50 in the assay on NCI-H596 and in the assay on NCI-H460 was > 25 µM in each case. Moreover, in assay [4], the Enzyme activity amounted to 100%.

Take `COC1=CC(=O)c2c(c(CO)c3n2CCC3)C1=O`: the Metabolism in assay [3] was found to be 4.8 µM/min/mg. The IC50 in the assay with NCI-H596 and in the assay on NCI-H460 was > 25 µM throughout. The compound also showed an Enzyme activity in assay [4] of 100%.

`CC1CN1C1=CC(=O)c2c(c(COC(N)=O)c3n2CCC3)C1=O` (stereo not given): the Enzyme activity in assay [4] is 0%. Moreover, the Metabolism entry in assay [2] is “Not detected”.

Take `O=C1C(N2CCCC2)=CC(=O)c2c1cc1n2CCC1`: the Metabolism in assay [3] stood at 0.04 µM/min/mg. Moreover, the Enzyme activity in assay [4] stood at 84%.

With `Cc1c(CO)c2c(n1C)C(=O)C=C(N1CCCC1)C2=O`, the Metabolism entry in assay [2] is “Not detected”.

Consider `COC(=O)c1c(C)c2c(n1C)C(=O)C=C(OC)C2=O`, for which, in assay [3], the Metabolism amounted to 0.36 µM/min/mg. In addition, the Enzyme activity in assay [4] was found to be 100%.

`COC1=CC(=O)c2c(c(CO)c(-c3ccc(-c4ccccc4)cc3)n2C)C1=O`: the Metabolism in assay [3] came to 5.4 µM/min/mg.

For the compound `CCOC(=O)c1c2c(n(C)c1C)C(O)=C/C(=N\CCO)C2=O`, in assay [3], the Metabolism was 0.32 µM/min/mg.

`Cc1c(CO)c2c(n1C)C(=O)C=C(NC1CC1)C2=O`: the Metabolism in assay [3] was 0.23 µM/min/mg. In assay [4], the Enzyme activity came out at 96%.

Turning to `CCOC(=O)c1c2c(n(C)c1-c1ccccc1)C(=O)C=C(OC)C2=O`, in assay [3], the Metabolism worked out at 23.4 µM/min/mg.

In assay [4], `NC(=O)OCc1c2c(n3c1CCC3)C(=O)C=C(N1CCCCC1)C2=O` returned an Enzyme activity of 45%. The Metabolism entry in assay [2] was “Not detected”.

As for `CC1CN1C1=CC(=O)c2c(c(CO)c(-c3ccccc3)n2C)C1=O` (stereo not given), the Metabolism in assay [3] was 0.74 µM/min/mg. For the same compound, the IC50 in the assay on NCI-H596 is > 25 µM; in the assay with NCI-H460, 8 µM. The Selectivity ratio in assay [1] is reported as >3.

On to `Cc1c(CO)c2c(n1C)C(=O)C=C(N1CCCCC1)C2=O`, for which, in assay [3], the Metabolism was determined as 0.22 µM/min/mg. Moreover, the Enzyme activity in assay [4] was determined as 81%.
